{
  "source": "ChEMBL document CHEMBL4007430",
  "about": "“Synthesis and Cytostatic and Antiviral Profiling of Thieno-Fused 7-Deazapurine Ribonucleosides” (J Med Chem, 2017)",
  "key": {"BJ": {"test_system": "BJ", "assay": "Cytotoxicity against human BJ cells assessed as cell growth inhibition after 72 hrs by MTS assay", "type": "cell-based", "procedure,_shortened": "(§1)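 Cells were exposed to compound for 3 days, then stained with MTS as a quantitative metabolic read-out. IC50 is the concentration that inhibits cell growth by 50%.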"}, "MRC5": {"test_system": "MRC5", "assay": "Cytotoxicity against human MRC5 cells assessed as cell growth inhibition after 72 hrs by MTS assay", "type": "cell-based", "details": "MRC5, 72 h", "procedure,_shortened": "as §1"}, "[1]": {"assay": "Cytotoxicity against mrp-1/mdr-1 overexpressing human CEM-DNR-bulk cells assessed as cell growth inhibition after 72 hrs by MTS assay", "type": "functional, cell-based", "procedure,_shortened": "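Cells were exposed to compound for 3 days, then stained with MTS as a quantitative metabolic read-out.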"}, "HCT-116 [2]": {"test_system": "HCT-116", "assay": "Cytotoxicity against human HCT116 cells assessed as cell growth inhibition after 72 hrs by MTS assay", "type": "functional, cell-based", "details": "HCT-116, 72 h", "procedure,_shortened": "as §1"}, "HCT-116 [3]": {"test_system": "HCT-116", "assay": "Cytotoxicity against p53 deficient human HCT116 cells assessed as cell growth inhibition after 72 hrs by MTS assay", "type": "functional, cell-based", "details": "HCT-116, 72 h", "procedure,_shortened": "as §1"}, "K562": {"test_system": "K562", "assay": "Cytotoxicity against human K562 cells assessed as cell growth inhibition after 72 hrs by MTS assay", "type": "functional, cell-based", "details": "K562, 72 h", "procedure,_shortened": "as §1"}, "[4]": {"assay": "Cytotoxicity against human K562-TAX cells assessed as cell growth inhibition after 72 hrs by MTS assay", "type": "functional, cell-based", "procedure,_shortened": "as §1"}, "U2OS": {"test_system": "U2OS", "assay": "Cytotoxicity against human U2OS cells assessed as cell growth inhibition after 72 hrs by MTS assay", "type": "functional, cell-based"}, "HL-60": {"test_system": "HL-60", "assay": "Cytotoxicity against human HL60 cells assessed as reduction in cell viability after 72 hrs by XTT assay", "type": "functional, cell-based", "details": "HL-60, 72 h", "procedure,_shortened": "(§2)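 Cells were incubated with compound for 3 days. Viability was then measured with the XTT tetrazolium assay.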"}, "HepG2": {"test_system": "HepG2", "assay": "Cytotoxicity against human HepG2 cells assessed as reduction in cell viability after 72 hrs by XTT assay", "type": "functional, cell-based", "details": "HepG2, 72 h", "procedure,_shortened": "as §2"}, "HeLa S3": {"test_system": "HeLa S3", "assay": "Cytotoxicity against human HeLaS3 cells assessed as reduction in cell viability after 72 hrs by XTT assay", "type": "functional, cell-based", "details": "HeLa S3, 72 h", "procedure,_shortened": "as §2"}, "A549": {"test_system": "A549", "assay": "Cytotoxicity against human A549 cells assessed as cell growth inhibition after 72 hrs by MTS assay", "type": "functional, cell-based", "details": "A549, 72 h", "procedure,_shortened": "as §1"}, "Adenosine kinase [5]": {"biological_target": "T1, Adenosine kinase (Homo sapiens, UniProt P55263)", "T1 sequence (P55263 whole entry)": "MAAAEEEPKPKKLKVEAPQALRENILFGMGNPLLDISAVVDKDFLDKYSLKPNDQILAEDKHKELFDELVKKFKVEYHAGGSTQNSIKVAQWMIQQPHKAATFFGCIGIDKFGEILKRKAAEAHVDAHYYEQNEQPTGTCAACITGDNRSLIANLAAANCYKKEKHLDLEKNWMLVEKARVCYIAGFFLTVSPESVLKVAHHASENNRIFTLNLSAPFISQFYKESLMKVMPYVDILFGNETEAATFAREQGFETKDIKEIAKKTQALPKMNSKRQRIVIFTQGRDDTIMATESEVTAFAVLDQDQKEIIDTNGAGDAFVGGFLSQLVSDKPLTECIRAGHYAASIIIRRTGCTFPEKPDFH", "assay": "Drug metabolism in human BJ cells assessed as ADK-mediated 4-(Methylsulfanyl)-8-(beta-D-ribofuranosyl)-8H-thieno[2, 3:4,5]-pyrrolo[2,3-d]pyrimidine-5-O-monophosphate Sodium Salt formation per 5 x10^5 cells at 1 umol/L after 1 hr by UPLC-MS/MS analysis", "type": "ADME, cell-based", "details": "1 µM"}, "Adenosine kinase [6]": {"biological_target": "T1, Adenosine kinase", "assay": "Drug metabolism in human HCT116 cells assessed as ADK-mediated 4-(Methylsulfanyl)-8-(beta-D-ribofuranosyl)-8H-thieno[2, 3:4,5]-pyrrolo[2,3-d]pyrimidine-5-O-monophosphate Sodium Salt formation per 5 x10^5 cells at 1 umol/L after 1 hr by UPLC-MS/MS analysis", "type": "ADME, cell-based", "details": "1 µM"}, "Adenosine kinase [7]": {"biological_target": "T1, Adenosine kinase", "assay": "Drug metabolism in human BJ cells assessed as ADK-mediated 4-(Methylsulfanyl)-8-(beta-D-ribofuranosyl)-8H-thieno[2, 3:4,5]-pyrrolo[2,3-d]pyrimidine-5-O-monophosphate Sodium Salt formation per 5 x10^5 cells at 1 umol/L after 3 hrs by UPLC-MS/MS analysis", "type": "ADME, cell-based", "details": "1 µM"}, "Adenosine kinase [8]": {"biological_target": "T1, Adenosine kinase", "assay": "Drug metabolism in human HCT116 cells assessed as ADK-mediated 4-(Methylsulfanyl)-8-(beta-D-ribofuranosyl)-8H-thieno[2, 3:4,5]-pyrrolo[2,3-d]pyrimidine-5-O-monophosphate Sodium Salt formation per 5 x10^5 cells at 1 umol/L after 3 hrs by UPLC-MS/MS analysis", "type": "ADME, cell-based", "details": "1 µM"}, "Adenosine kinase [9]": {"biological_target": "T1, Adenosine kinase", "assay": "Drug metabolism in human BJ cells assessed as ADK-mediated 4-(Methylsulfanyl)-8-(beta-D-ribofuranosyl)-8H-thieno[2, 3:4,5]-pyrrolo[2,3-d]pyrimidine-5-O-monophosphate Sodium Salt formation per 5 x10^5 cells at 10 umol/L after 1 hr by UPLC-MS/MS analysis", "type": "ADME, cell-based", "details": "10 µM"}, "Adenosine kinase [10]": {"biological_target": "T1, Adenosine kinase", "assay": "Drug metabolism in human HCT116 cells assessed as ADK-mediated 4-(Methylsulfanyl)-8-(beta-D-ribofuranosyl)-8H-thieno[2, 3:4,5]-pyrrolo[2,3-d]pyrimidine-5-O-monophosphate Sodium Salt formation per 5 x10^5 cells at 10 umol/L after 1 hr by UPLC-MS/MS analysis", "type": "ADME, cell-based", "details": "10 µM"}, "Adenosine kinase [11]": {"biological_target": "T1, Adenosine kinase", "assay": "Drug metabolism in human BJ cells assessed as ADK-mediated 4-(Methylsulfanyl)-8-(beta-D-ribofuranosyl)-8H-thieno[2, 3:4,5]-pyrrolo[2,3-d]pyrimidine-5-O-monophosphate Sodium Salt formation per 5 x10^5 cells at 10 umol/L after 3 hrs by UPLC-MS/MS analysis", "type": "ADME, cell-based", "details": "10 µM"}, "Adenosine kinase [12]": {"biological_target": "T1, Adenosine kinase", "assay": "Drug metabolism in human HCT116 cells assessed as ADK-mediated 4-(Methylsulfanyl)-8-(beta-D-ribofuranosyl)-8H-thieno[2, 3:4,5]-pyrrolo[2,3-d]pyrimidine-5-O-monophosphate Sodium Salt formation per 5 x10^5 cells at 10 umol/L after 3 hrs by UPLC-MS/MS analysis", "type": "ADME, cell-based", "details": "10 µM"}, "Adenosine kinase [13]": {"biological_target": "T1, Adenosine kinase", "assay": "Drug level in human BJ cells assessed as ADK-mediated compound formation treated with 4-(Methylsulfanyl)-8-(beta-D-ribofuranosyl)-8H-thieno[2',3':4,5]-pyrrolo[2,3-d]pyrimidine at 1 umol/L after 1 hr by UPLC-MS/MS analysis", "type": "ADME, cell-based"}, "Adenosine kinase [14]": {"biological_target": "T1, Adenosine kinase", "assay": "Drug level in human BJ cells assessed as ADK-mediated compound formation treated with 4-(Methylsulfanyl)-8-(beta-D-ribofuranosyl)-8H-thieno[2',3':4,5]-pyrrolo[2,3-d]pyrimidine at 1 umol/L after 3 hrs by UPLC-MS/MS analysis", "type": "ADME, cell-based"}, "Adenosine kinase [15]": {"biological_target": "T1, Adenosine kinase", "assay": "Drug level in human BJ cells assessed as ADK-mediated compound formation treated with 4-(Methylsulfanyl)-8-(beta-D-ribofuranosyl)-8H-thieno[2',3':4,5]-pyrrolo[2,3-d]pyrimidine at 10 umol/L after 1 hr by UPLC-MS/MS analysis", "type": "ADME, cell-based"}, "Adenosine kinase [16]": {"biological_target": "T1, Adenosine kinase", "assay": "Drug level in human BJ cells assessed as ADK-mediated compound formation treated with 4-(Methylsulfanyl)-8-(beta-D-ribofuranosyl)-8H-thieno[2',3':4,5]-pyrrolo[2,3-d]pyrimidine at 10 umol/L after 3 hrs by UPLC-MS/MS analysis", "type": "ADME, cell-based"}, "Adenosine kinase [17]": {"biological_target": "T1, Adenosine kinase", "assay": "Drug level in human HCT116 cells assessed as ADK-mediated compound formation treated with 4-(Methylsulfanyl)-8-(beta-D-ribofuranosyl)-8H-thieno[2',3':4,5]-pyrrolo[2,3-d]pyrimidine at 1 umol/L after 1 hr by UPLC-MS/MS analysis", "type": "ADME, cell-based"}, "Adenosine kinase [18]": {"biological_target": "T1, Adenosine kinase", "assay": "Drug level in human HCT116 cells assessed as ADK-mediated compound formation treated with 4-(Methylsulfanyl)-8-(beta-D-ribofuranosyl)-8H-thieno[2',3':4,5]-pyrrolo[2,3-d]pyrimidine at 1 umol/L after 3 hrs by UPLC-MS/MS analysis", "type": "ADME, cell-based"}, "Adenosine kinase [19]": {"biological_target": "T1, Adenosine kinase", "assay": "Drug level in human HCT116 cells assessed as ADK-mediated compound formation treated with 4-(Methylsulfanyl)-8-(beta-D-ribofuranosyl)-8H-thieno[2',3':4,5]-pyrrolo[2,3-d]pyrimidine at 10 umol/L after 1 hr by UPLC-MS/MS analysis", "type": "ADME, cell-based"}, "Adenosine kinase [20]": {"biological_target": "T1, Adenosine kinase", "assay": "Drug level in human HCT116 cells assessed as ADK-mediated compound formation treated with 4-(Methylsulfanyl)-8-(beta-D-ribofuranosyl)-8H-thieno[2',3':4,5]-pyrrolo[2,3-d]pyrimidine at 10 umol/L after 3 hrs by UPLC-MS/MS analysis", "type": "ADME, cell-based"}, "Adenosine kinase [21]": {"biological_target": "T1, Adenosine kinase", "assay": "Drug level assessed as human ADK-mediated compound formation treated with 4-(Methylsulfanyl)-8-(beta-D-ribofuranosyl)-8H-thieno[2',3':4,5]-pyrrolo[2,3-d]pyrimidine at 50 uM after 30 mins by HPLC analysis", "type": "ADME", "details": "0.5 h"}, "CCRF-CEM": {"test_system": "CCRF-CEM", "assay": "Cytotoxicity against human CCRF-CEM cells assessed as cell growth inhibition after 72 hrs by MTS assay"}},
  "data": [
    {"smiles": "CSc1ncnc2c1c1sccc1n2[C@@H]1O[C@H](COP(=O)([O-])O)[C@@H](O)[C@H]1O.[Na+]", "values": [
      {"measurement": "IC50", "setting": "BJ", "result": 640, "unit": "nM"},
      {"measurement": "IC50", "setting": "MRC5", "result": "> 50", "unit": "µM"},
      {"measurement": "IC50", "setting": "[1]", "result": 47.6, "unit": "µM"},
      {"measurement": "IC50", "setting": "HCT-116 [2]", "result": 110, "unit": "nM"},
      {"measurement": "IC50", "setting": "HCT-116 [3]", "result": 130, "unit": "nM"},
      {"measurement": "IC50", "setting": "K562", "result": 390, "unit": "nM"},
      {"measurement": "IC50", "setting": "[4]", "result": "> 50", "unit": "µM"},
      {"measurement": "IC50", "setting": "U2OS", "result": 9.89, "unit": "µM"},
      {"measurement": "IC50", "setting": "HL-60", "result": 340, "unit": "nM"},
      {"measurement": "IC50", "setting": "HepG2", "result": 540, "unit": "nM"},
      {"measurement": "IC50", "setting": "HeLa S3", "result": 9.61, "unit": "µM"},
      {"measurement": "IC50", "setting": "A549", "result": "> 50", "unit": "µM"},
      {"measurement": "Drug metabolism", "setting": "Adenosine kinase [5]", "result": 19751.3, "unit": "pmol"},
      {"measurement": "Drug metabolism", "setting": "Adenosine kinase [6]", "result": 4124, "unit": "pmol"},
      {"measurement": "Drug metabolism", "setting": "Adenosine kinase [7]", "result": 27253.4, "unit": "pmol"},
      {"measurement": "Drug metabolism", "setting": "Adenosine kinase [8]", "result": 5737.8, "unit": "pmol"},
      {"measurement": "Drug metabolism", "setting": "Adenosine kinase [9]", "result": 62703.9, "unit": "pmol"},
      {"measurement": "Drug metabolism", "setting": "Adenosine kinase [10]", "result": 6108.2, "unit": "pmol"},
      {"measurement": "Drug metabolism", "setting": "Adenosine kinase [11]", "result": 65894.4, "unit": "pmol"},
      {"measurement": "Drug metabolism", "setting": "Adenosine kinase [12]", "result": 15246.3, "unit": "pmol"},
      {"measurement": "Drug metabolism", "setting": "Adenosine kinase [13]", "result": "Metabolite_Detected"},
      {"measurement": "Drug metabolism", "setting": "Adenosine kinase [14]", "result": "Metabolite_Detected"},
      {"measurement": "Drug metabolism", "setting": "Adenosine kinase [15]", "result": "Metabolite_Detected"},
      {"measurement": "Drug metabolism", "setting": "Adenosine kinase [16]", "result": "Metabolite_Detected"},
      {"measurement": "Drug metabolism", "setting": "Adenosine kinase [17]", "result": "Metabolite_Detected"},
      {"measurement": "Drug metabolism", "setting": "Adenosine kinase [18]", "result": "Metabolite_Detected"},
      {"measurement": "Drug metabolism", "setting": "Adenosine kinase [19]", "result": "Metabolite_Detected"},
      {"measurement": "Drug metabolism", "setting": "Adenosine kinase [20]", "result": "Metabolite_Detected"},
      {"measurement": "Drug metabolism", "setting": "Adenosine kinase [21]", "result": "Metabolite_Detected"},
      {"measurement": "IC50", "setting": "CCRF-CEM", "result": 200, "unit": "nM"}
    ]}
  ]
}
